Reference: ChEMBL document CHEMBL4425160, “DABCO-catalyzed one-pot three component synthesis of dihydropyrano[3,2-c]chromene substituted quinazolines and their evaluation towards anticancer activity” (Bioorg Med Chem Lett, 2016)

Key:
MDA-MB-231 [1] = experiment: Cytotoxicity against human MDA-MB-231 cells assessed as cell growth inhibition after 48 hrs by MTT assay; format: functional, cell-based; settings: MDA-MB-231, 48 h
Procedure, shortened: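 Cells counted by trypan blue exclusion, seeded at 1×10^4 per well in DMEM with 10% FBS, and left 24 h. They were then exposed to a concentration series for 48 h at 37°C. Serum-free medium with MTT was added for 4 h, formazan was dissolved in DMSO, and A570 was read minus A690. IC50 was read from the 50% viability point versus DMSO+DMEM controls.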

MDA-MB-231 [2] = experiment: Cytotoxicity against human MDA-MB-231 cells assessed as cell growth inhibition at 100 uM after 48 hrs by MTT assay; format: functional; settings: MDA-MB-231, 48 h, read-out: GI
Procedure, shortened: (§1)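 MTT growth assay. 1×10^4 cells were seeded in DMEM with 10% FBS and incubated 24 h. Each compound was then applied at the stated single concentration for 48 h at 37°C, followed by MTT for 4 h. Formazan was solubilized in DMSO and absorbance read at 570 nm with 690 nm background subtraction. Inhibition is relative to control cells given DMSO+DMEM.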

MDA-MB-231 [3] = experiment: Cytotoxicity against human MDA-MB-231 cells assessed as cell growth inhibition at 50 uM after 48 hrs by MTT assay; format: functional; settings: MDA-MB-231, 48 h, read-out: GI; procedure, shortened: as §1

Structure (SMILES)	IC50 (MDA-MB-231 [1]) [µM]	inhibition of growth at 100 µM (MDA-MB-231 [2]) [%]	inhibition of growth at 50 µM (MDA-MB-231 [3]) [%]
CCOC(=O)C1=C(N)Oc2c(c(=O)oc3cc(C)c(C)cc23)C1c1nc(OCc2ccccc2)c2ccccc2n1 (centres undefined)	> 100	–	–
CCOC(=O)C1=C(N)Oc2c(c(=O)oc3c(Cl)cc(Cl)cc23)C1c1nc(OCc2ccccc2)c2ccccc2n1 (centres undefined)	> 100	–	–
CCOC(=O)C1=C(N)Oc2c(c(=O)oc3c(Br)cc(Cl)cc23)C1c1nc(OCc2ccccc2)c2ccccc2n1 (centres undefined)	28.3	> 95	80
CCOC(=O)C1=C(N)Oc2c(c(=O)oc3cc(OC)ccc23)C1c1nc(OCc2ccccc2)c2ccccc2n1 (centres undefined)	> 100	–	–
CCOC(=O)C1=C(N)Oc2c(c(=O)oc3ccccc23)C1c1nc(OCc2ccccc2)c2ccccc2n1 (centres undefined)	> 100	–	–
CCOC(=O)C1=C(N)Oc2c(c(=O)oc3cc(OC)c(Cl)cc23)C1c1nc(OCc2ccccc2)c2ccccc2n1 (centres undefined)	> 100	–	–
CCOC(=O)C1=C(N)Oc2c(c(=O)oc3ccc(F)cc23)C1c1nc(OCc2ccccc2)c2ccccc2n1 (centres undefined)	> 100	–	–
